Paper PMC8828683 (Stem Cell Reports, 2022)

What was measured:
Assay type in all cases: cell-based, human
[1] = tested on: NTERA-2 ECC; assay: Live cells / PCD by FACS of nonpermeabilized cells stained with annexin-V and PI
Procedure, shortened: (§1)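 Cells were seeded so that vehicle wells stayed subconfluent, then treated with a range of test compound concentrations for 4 days. Without permeabilization, they were stained with annexin-V-FITC and propidium iodide and analysed by flow cytometry. Double-negative cells (Q3) were scored as live and Q1+Q2 as programmed death. Vehicle was set to 100% viable and 0% dead. Results are the mean of three independent assays with SEM; group averages and ratios are derived from the IC50s.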

[2] = tested on: HFF-1 normal skin fibroblast; assay: Cells with <2N DNA by FACS of permeabilized cells stained with PI; settings: Homo sapiens, HFF-1, read-out: IC50 DNA (50% of cells with <2N DNA)
Procedure, shortened: (§2)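 Cells were exposed to a range of test compound concentrations alongside vehicle (DMSO) controls. They were then permeabilized, stained with propidium iodide, and DNA content was read by flow cytometry. IC50 is the concentration at which 50% of cells hold <2N DNA, from 3 independent repetitions with SEM. Line averages and differentiated/pluripotent ratios are derived from these IC50s. NTERA-2 was also run as a time course at 5 μM, normalized to vehicle at each time point.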

[3] = tested on: HFF-1 normal skin fibroblast; assay: Live cells / PCD by FACS of nonpermeabilized cells stained with annexin-V and PI; settings: Homo sapiens, HFF-1, read-out: IC50 Live Cells
Procedure, shortened: as §1

[4] = tested on: NTERA-2 ECC; assay: Cells with <2N DNA by FACS of permeabilized cells stained with PI; settings: Homo sapiens, NTERA2, read-out: IC50 DNA (50% of cells with <2N DNA)
Procedure, shortened: as §2

Cc1cccc(/C=N/Nc2cc(N3CCOCC3)nc(OCCc3ccccn3)n2)c1 [Apilimod]
IC50 ([1]; Homo sapiens, NTERA2, 96 h, read-out: IC50 Live Cells): 0.2 µM | Effectiveness relative to WX8 ([1]; NTERA-2 cells): about 10 times | IC50 [2]: > 10 µM | IC50 [3]: > 10 µM | IC50 [4]: 0.4 µM
